From ChEMBL document CHEMBL5338811, “Computational Design, Synthesis, and Biological Evaluation of Diimidazole Analogues Endowed with Dual PCSK9/HMG-CoAR-Inhibiting Activity” (J Med Chem, 2023)
Calls of active or inactive are those of the source.

How the values were obtained:
[1] = test system: HepG2; test: Cytotoxicity against human HepG2 cells assessed as reduction in cell viability upto 10 uM after 48 hrs by MTT assay; type: toxicity, cell-based; conditions: hepg2, 48 h
Outline: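 HepG2 cells treated 48 h with compound at 0.1–10,000 nM; viability read by MTT versus untreated control cells. Mean ± SD of three experiments run in triplicate.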

[2] = Induction of LDLR expression in human HepG2 cells membrane in presence of 1 nM PCSK9 (reference value: 39.71 +/- 2.05%); type: functional
[3] = Induction of LDL uptake in human HepG2 cells incubated for 2 hrs in presence of 1 nM PCSK9 by fluorescent plate reader analysis (reference value: 51.69 +/- 15.30 %); type: functional
[4] = biological target: Proprotein convertase subtilisin/kexin type 9 (Homo sapiens) (UniProt Q8NBP7); test: Inhibition of PCSK9 mediated epinephrine induced platelet aggregation in human platelet rich plasma assessed as prevention of lag time reduction at 10 nM preincubated for 15 mins followed by PRP addition by light transmission aggregometry assay
Sequence of Proprotein convertase subtilisin/kexin type 9 (Homo sapiens) (Q8NBP7 31-152 limits assumed): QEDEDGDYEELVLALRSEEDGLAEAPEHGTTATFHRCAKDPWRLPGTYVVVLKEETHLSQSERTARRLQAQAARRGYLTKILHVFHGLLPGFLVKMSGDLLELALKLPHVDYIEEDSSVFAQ
Sequence of Proprotein convertase subtilisin/kexin type 9 (Homo sapiens) (Q8NBP7 153-692 limits assumed): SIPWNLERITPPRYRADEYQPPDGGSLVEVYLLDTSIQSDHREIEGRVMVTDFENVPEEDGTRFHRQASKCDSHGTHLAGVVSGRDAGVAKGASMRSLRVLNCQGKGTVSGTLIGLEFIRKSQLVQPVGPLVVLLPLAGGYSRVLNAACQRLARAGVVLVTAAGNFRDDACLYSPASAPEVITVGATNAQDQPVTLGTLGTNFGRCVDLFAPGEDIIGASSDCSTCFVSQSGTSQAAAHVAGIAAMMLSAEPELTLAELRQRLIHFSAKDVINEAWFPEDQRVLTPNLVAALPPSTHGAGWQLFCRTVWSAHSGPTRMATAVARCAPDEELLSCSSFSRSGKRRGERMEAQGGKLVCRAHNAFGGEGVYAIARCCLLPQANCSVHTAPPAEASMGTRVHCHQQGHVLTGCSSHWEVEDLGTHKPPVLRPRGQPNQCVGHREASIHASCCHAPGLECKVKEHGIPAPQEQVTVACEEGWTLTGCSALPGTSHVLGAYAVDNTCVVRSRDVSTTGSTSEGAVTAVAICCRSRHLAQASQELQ
Outline: (§1)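 PRP from healthy donors (n = 5), prepared by centrifuging whole blood 10 min at 100g at room temperature without brakes. Recombinant PCSK9 (5 μg/mL) preincubated with compound for 15 min at room temperature, then added to PRP for 2 min at 37 °C. Aggregation triggered by subthreshold epinephrine (0.16 μM) and followed by light transmission aggregometry. Lag time and area under the curve were scored.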

[5] = biological target: Proprotein convertase subtilisin/kexin type 9 (Homo sapiens) (UniProt Q8NBP7); test: Inhibition of PCSK9 mediated epinephrine induced platelet aggregation in human platelet rich plasma assessed as prevention of AUC increase at 10 nM preincubated for 15 mins followed by PRP addition by light transmission aggregometry assay; outline: as §1
[6] = Metabolic stability in human liver microsomes assessed as clearance per mg protein at 5 uM preincubated for 10 mins followed by UDPGA addition and measured upto 60 mins by LC-MS/MS analysis; type: ADME, Microsome; conditions: time < 70 min, read-out: CLH
Outline: (§2)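 Compound at 5 μM final, in duplicate, from a 1 mM DMSO solution. Pre-incubated 10 min at 37 °C with human or mouse liver microsomes (0.5 mg/mL) in 50 mM potassium phosphate pH 7.4 with 3 mM MgCl2. The reaction was started with an NADPH-regenerating mix plus UDPGA. Samples taken at 0–60 min were quenched in ACN and analysed by LC–MS/MS. A no-cofactor control was included; 7-ethoxycoumarin and 7-hydroxycoumarin served as references.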

[7] = Metabolic stability in mouse liver microsomes assessed as clearance per mg protein at 5 uM preincubated for 10 mins followed by UDPGA addition and measured upto 60 mins by LC-MS/MS analysis; type: ADME, Microsome; conditions: time < 70 min, read-out: CLH; outline: as §2
[8] = Induction of LDLR expression in human HepG2 cells membrane in presence of 10 nM PCSK9 (reference value: 39.71 +/- 2.05%); type: functional
[9] = Induction of LDL uptake in human HepG2 cells incubated for 2 hrs in presence of 10 nM PCSK9 by fluorescent plate reader analysis (reference value: 51.69 +/- 15.30 %); type: functional

SMILES | Activity [1] | microsomal CLint at 5 µM [6] [µL/min/mg] | microsomal CLint at 5 µM [7] [µL/min/mg] | further results
CNCCCCCn1c(-c2ncc(-c3ccc4ccccc4c3)n2CCCC(C)(C)C)cnc1I | Non-Toxic |  |  | Activity [2]: 101.1%; Activity [3]: 103.47%; inhibition [4]: Active; inhibition [5]: Active
O=c1ccc2ccc(O)cc2o1 [UMBELLIFERONE] |  | 390 | 533 | 
CCOc1ccc2ccc(=O)oc2c1 [ETHOXYCOUMARIN] |  | 46.1 | 291 | 
C#Cc1ncc(-c2ncc(-c3ccc4ccccc4c3)n2CCCC(C)(C)C)n1CCCCCNC | Non-Toxic |  |  | Activity [8]: 91.1%; Activity [9]: 81.87%
